Experimental data published in ChEMBL document CHEMBL3616432, “(+)-Dehydroabietylamine derivatives target triple-negative breast cancer” (Eur J Med Chem, 2015).
The source made the active and inactive calls. No cut-off for these calls is given here.

Experiments:
MDA-MB-231 [1] = test: Antiproliferative activity against human triple-negative MDA-MB-231 cells after 72 hrs by CellTiter-Glo assay; assay type: functional, cell-based
HepG2 = test: Cytotoxicity against human HepG2 cells at <= 50 uM after 72 hrs by CellTiter-Glo assay; assay type: cell-based; settings: hepg2, 72 h
MDA-MB-231 [2] = test: Antiproliferative activity against human triple-negative MDA-MB-231 cells at <= 50 uM after 72 hrs by CellTiter-Glo assay; assay type: functional, cell-based
HEK293 = test: Cytotoxicity against HEK293 cells at <= 50 uM after 72 hrs by CellTiter-Glo assay; assay type: cell-based; settings: human, hek293, 72 h
MDA-MB-231 [3] = test: Antiproliferative activity against human triple-negative MDA-MB-231 cells at 22 uM after 72 hrs by CellTiter-Glo assay; assay type: functional, cell-based
[4] = Permeability of the compound at pH 7.4 by PAMPA assay; assay type: physicochemical; settings: read-out: permeability
[5] = Apparent permeability from apical to basolateral side in human Caco2 cells; assay type: ADME, cell-based; settings: Caco-2
[6] = Apparent permeability from basolateral to apical side in human Caco2 cells; assay type: ADME, cell-based; settings: Caco-2
[7] = Efflux ratio of permeability from basolateral to apical side over apical to basolateral side in human Caco2 cells; assay type: ADME, cell-based; settings: Caco-2
[8] = Permeability of the compound at pH 7.4 assessed as drug retention by PAMPA assay; assay type: physicochemical
MDA-MB-231 [9] = test: Cell cycle arrest in human triple-negative MDA-MB-231 cells assessed as accumulation at S phase at 28.5 uM after 12 hrs by propidium iodide staining-based flow cytometry (reference value: 31.23%); assay type: functional
MDA-MB-231 [10] = test: Antiproliferative activity against human triple-negative MDA-MB-231 cells at 29 uM after 72 hrs by CellTiter-Glo assay; assay type: functional, cell-based
MDA-MB-231 [11] = test: Induction of apoptosis in human triple-negative MDA-MB-231 cells assessed as viable cells after 12 hrs by Annexin V-FITC/propidium iodide staining-based flow cytometry (reference value: 93.1%); assay type: functional
MDA-MB-231 [12] = test: Induction of apoptosis in human triple-negative MDA-MB-231 cells assessed as late apoptotic cells after 12 hrs by Annexin V-FITC/propidium iodide staining-based flow cytometry (reference value: 3.7%); assay type: functional
MDA-MB-231 [13] = test: Induction of apoptosis in human triple-negative MDA-MB-231 cells assessed as early apoptotic cells after 12 hrs by Annexin V-FITC/propidium iodide staining-based flow cytometry (reference value: 3.1%); assay type: functional
MDA-MB-231 [14] = test: Induction of apoptosis in human triple-negative MDA-MB-231 cells assessed as increase in DR5 level after 12 hrs by western blot analysis; assay type: functional, cell-based
MDA-MB-231 [15] = test: Induction of apoptosis in human triple-negative MDA-MB-231 cells assessed as decrease in caspase-7 level after 6 to 12 hrs by western blot analysis; assay type: functional, cell-based
MDA-MB-231 [16] = test: Cell cycle arrest in human triple-negative MDA-MB-231 cells assessed as accumulation at G0/G1 phase at 28.5 uM after 12 hrs by propidium iodide staining-based flow cytometry (reference value: 48.36%); assay type: functional
MDA-MB-231 [17] = test: Induction of apoptosis in human triple-negative MDA-MB-231 cells assessed as increase in cleaved PARP level by western blot analysis; assay type: functional, cell-based; settings: TDE = time-dependent effect
MDA-MB-231 [18] = test: Cell cycle arrest in human triple-negative MDA-MB-231 cells assessed as accumulation at G2/M phase at 28.5 uM after 12 hrs by propidium iodide staining-based flow cytometry (reference value: 20.40%); assay type: functional
MDA-MB-231 [19] = test: Induction of apoptosis in human triple-negative MDA-MB-231 cells assessed as increase in cleaved caspase-9 level after 6 to 12 hrs by western blot analysis; assay type: functional, cell-based
MDA-MB-231 [20] = test: Induction of apoptosis in human triple-negative MDA-MB-231 cells assessed as necrotic cells after 12 hrs by Annexin V-FITC/propidium iodide staining-based flow cytometry (reference value: 0.1%); assay type: functional
MDA-MB-231 [21] = test: Induction of apoptosis in human triple-negative MDA-MB-231 cells assessed as increase in cleaved caspase-8 level after 6 to 12 hrs by western blot analysis; assay type: functional, cell-based
MCF7 = test: Antiproliferative activity against human ER-positive MCF7 cells at 48 uM after 72 hrs by CellTiter-Glo assay; assay type: functional, cell-based
MDA-MB-231 [22] = test: Cell cycle arrest in human triple-negative MDA-MB-231 cells assessed as accumulation at S phase at 30.0 uM after 12 hrs by propidium iodide staining-based flow cytometry (reference value: 31.23%); assay type: functional
MDA-MB-231 [23] = test: Cell cycle arrest in human triple-negative MDA-MB-231 cells assessed as accumulation at G2/M phase at 30.0 uM after 12 hrs by propidium iodide staining-based flow cytometry (reference value: 20.40%); assay type: functional
MDA-MB-231 [24] = test: Cell cycle arrest in human triple-negative MDA-MB-231 cells assessed as accumulation at G0/G1 phase at 30.0 uM after 12 hrs by propidium iodide staining-based flow cytometry (reference value: 48.36%); assay type: functional
MDA-MB-231 [25] = test: Induction of DNA fragmentation in human triple-negative MDA-MB-231 cells at 30 uM by propidium iodide staining-based flow cytometry; assay type: functional, cell-based
Homo sapiens = species: Homo sapiens; test: Antiproliferative activity against human ER-positive MA11 cells at 48 uM after 72 hrs by CellTiter-Glo assay; assay type: functional
MDA-MB-231 [26] = test: Antiproliferative activity against human triple-negative MDA-MB-231 cells at 35 uM after 72 hrs by CellTiter-Glo assay; assay type: functional, cell-based
MDA-MB-231 [27] = test: Induction of apoptosis in human triple-negative MDA-MB-231 cells assessed as increase in cleaved caspase-3 level after 6 to 12 hrs by western blot analysis; assay type: functional, cell-based
[28] = Half life in human plasma; assay type: ADME, cell-free
How it was run: (§1)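 Compound stability incubated in human or mouse plasma; half-life determined, with known drugs as controls.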

[29] = Half life in mouse plasma; assay type: ADME, cell-free; how it was run: as §1
MDA-MB-231 [30] = test: Cell cycle arrest in human triple-negative MDA-MB-231 cells assessed as accumulation at G2/M phase at 2.5 uM after 12 hrs by propidium iodide staining-based flow cytometry (reference value: 20.40%); assay type: functional
MDA-MB-231 [31] = test: Induction of apoptosis in human triple-negative MDA-MB-231 cells at 2.5 uM after 6 to 48 hrs by microscopic analysis; assay type: functional, cell-based
MDA-MB-231 [32] = test: Cell cycle arrest in human triple-negative MDA-MB-231 cells assessed as accumulation at S phase at 2.5 uM after 12 hrs by propidium iodide staining-based flow cytometry (reference value: 31.23%); assay type: functional
MDA-MB-231 [33] = test: Cell cycle arrest in human triple-negative MDA-MB-231 cells assessed as accumulation at G0/G1 phase at 2.5 uM after 12 hrs by propidium iodide staining-based flow cytometry (reference value: 48.36%); assay type: functional

C=C[C@@]1(C)C=C2CC[C@@H]3[C@](C)(CCC[C@@]3(C)C(=O)O)[C@H]2CC1
Activity (MDA-MB-231 [1]): inactive

CC(C)c1cc2c(c(O)c1O)[C@@]13CCCC(C)(C)[C@@H]1C[C@@H]2OC3=O [CARNOSOL]
Activity (HepG2): Non-toxic
Activity (MDA-MB-231 [2]): Active
Activity (HEK293): Non-toxic
Activity (MDA-MB-231 [3]): Active

CC(C)c1cc2c(c(O)c1O)[C@@]1(C(=O)O)CCCC(C)(C)[C@@H]1CC2 [CARNOSIC ACID]
Activity (HepG2): Non-toxic
Activity (MDA-MB-231 [2]): Active
Activity (HEK293): Non-toxic

CC(C)c1ccc2c(c1)CC[C@H]1[C@](C)(C(=O)O)CCC[C@]21C [DEHYDROABIETIC ACID]
Activity (HepG2): Non-toxic
Activity (MDA-MB-231 [2]): Active
Activity (HEK293): Non-toxic

NC(=O)N1c2ccccc2C=Cc2ccccc21 [CARBAMAZEPINE]
Papp [4]: 128 ×10⁻⁶ cm/s
Papp A→B [5]: 66.7 ×10⁻⁶ cm/s
Papp B→A [6]: 42.8 ×10⁻⁶ cm/s
efflux ratio [7]: 0.6
permeability [8]: 40.9%

CC(C)c1ccc2c(c1)CC[C@H]1[C@](C)(CN)CCC[C@]21C
Activity (HepG2): Non-toxic
Activity (MDA-MB-231 [2]): Active
Activity (HEK293): Non-toxic

CC(C)c1cc2c(cc1O)[C@@]1(C)CCCC(C)(C)[C@@H]1CC2 [FERRUGINOL]
Activity (MDA-MB-231 [9]): 29.7%
Activity (MDA-MB-231 [10]): Active
Activity (MDA-MB-231 [11]): 85.8%
Activity (MDA-MB-231 [12]): 9.6%
Activity (HepG2): Non-toxic
Activity (MDA-MB-231 [13]): 4.4%
Activity (MDA-MB-231 [14]): Active
Activity (MDA-MB-231 [15]): Active
Activity (MDA-MB-231 [16]): 50.76%
Activity (MDA-MB-231 [2]): Active
Activity (MDA-MB-231 [17]): tde
Activity (HEK293): Non-toxic
Activity (MDA-MB-231 [18]): 19.54%
Activity (MDA-MB-231 [19]): inactive
Activity (MDA-MB-231 [20]): 0.2%

CC(C)c1ccc2c(c1)CC[C@H]1[C@](C)(CNS(=O)(=O)c3ccc(C=O)cc3)CCC[C@]21C
Activity (MDA-MB-231 [21]): Active
Activity (MCF7): inactive
Activity (MDA-MB-231 [11]): 90.4%
Activity (MDA-MB-231 [12]): 6%
Activity (MDA-MB-231 [13]): 3.4%
Activity (MDA-MB-231 [14]): Active
Activity (MDA-MB-231 [15]): Active
Activity (MDA-MB-231 [22]): 19.7%
Activity (MDA-MB-231 [23]): 16.89%
Activity (MDA-MB-231 [24]): 63.41%
Activity (MDA-MB-231 [17]): tde
Activity (MDA-MB-231 [25]): Active
Activity (Homo sapiens): Active
Activity (MDA-MB-231 [19]): Active
Activity (MDA-MB-231 [26]): Active
Activity (MDA-MB-231 [27]): Active
Activity (MDA-MB-231 [20]): 0.2%

CC1CC(OC(=O)C(O)c2ccccc2)CC(C)(C)N1C (stereo unspecified) [EUCATROPINE]
half-life [28]: 0.42 h
half-life [29]: 1.8 h

CC(C)C1=CC2=CC[C@@H]3[C@](C)(CCC[C@@]3(C)C(=O)O)[C@H]2CC1
Activity (MDA-MB-231 [1]): inactive

CN[C@@H]1C[C@H]2O[C@@](C)([C@@H]1OC)n1c3ccccc3c3c4c(c5c6ccccc6n2c5c31)C(=O)NC4 [STAUROSPORINE]
Activity (MDA-MB-231 [11]): 55.7%
Activity (MDA-MB-231 [30]): 23.28%
Activity (MDA-MB-231 [13]): 25%
Activity (MDA-MB-231 [31]): inactive
Activity (MDA-MB-231 [32]): 33.22%
Activity (MDA-MB-231 [33]): 43.5%
Activity (MDA-MB-231 [20]): 0.5%
